# Experimental data: PMC5722212 (Chemistry (Weinheim an der Bergstrasse, Germany), 2017)
# How the values were obtained:
# Akt = experiment: Western blot analysis of cytosolic Hsp90-dependent client protein Akt; format: cell-based; details: geldanamycin 0.5 μM, 24 h; all cell lines
# How it was run: (§1)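 MDA-MB-231 and PC3-MM2 (DMEM), SK-MEL-28 (EMEM) or A549 (F-12K) cells, each in medium with 10% FBS and penicillin/streptomycin, were seeded at 100,000 cells/mL and grown 24 h at 37°C, 5% CO2. Cells were then treated with test compound, geldanamycin (0.5 μM) or DMSO vehicle for 24 h. Cold-PBS harvest, lysis with protease inhibitors, BCA-equalised protein, reducing 10% gels, PVDF, HRP chemiluminescence; actin loading control.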
# Hsp70 = experiment: Western blot analysis of Hsp70 induction; format: cell-based; details: geldanamycin 0.5 μM, 24 h; all cell lines
# How it was run: as §1
compound,measurement,setting,value
COC1=C2C[C@@H](C)C[C@H](OC)[C@H](O)[C@@H](C)/C=C(\C)[C@H](OC(N)=O)[C@@H](OC)/C=C\C=C(/C)C(=O)NC(=CC1=O)C2=O [geldanamycin],degradation of Akt,Akt,induced the degradation of Akt
same,levels of Hsp70,Hsp70,increased the levels of Hsp70
